Screens (PubChem)
NRP1-CendR mod = modulators of CendR peptide binding to NRP-1, primary screen, biochemical, fluorescence polarization, uHTS; FAM-RPARPAR peptide binding to NRP-1; inhibition, % at 25 µM; 0.85% of 360,000 active; AID 602438, 2012;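 active = inhibition or corrected inhibition above about 18%, plus a signal ratio from 0.5 to 1.5, limit read from the data, passing the limit was not always enough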
Arr AP2 block = inhibitors of beta-arrestin/AP2 binding, primary screen, biochemical, GPCR trafficking, flow cytometry | 0.31% of 340,000 active | AID 504490, 2011 | beta-arrestin 1 C-terminal peptide binding to AP2 beta2-adaptin appendage (human) | inhibition, % at 10 µM | FITC-arrestin peptide / GST-AP2 beads; AP2 beta2 appendage carries R879A mutation;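 active = inhibition above a set limit, near 3 SD of compounds lacking own fluorescence, cut at about 54% in these data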;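 note: plate controls were DMSO wells for no effect and 5 µM unlabelled arrestin peptide for full effect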
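Material – GST-tagged AP2 beta2-adaptin appendage (R879A) on 4 µm glutathione beads · Probe or stimulus – fluorescein-tagged arrestin peptide at 50 nM final · Timing – 12 min plus 1 h, RT · Detection – bead flow cytometry, FITC channel · Read-out basis – inhibition as reduced fluorescein signal on beads, percent · Medium – PBS plus Tween 20 (0.05%) and BSA (0.1%)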
HGIII-sPLA2 inh = human group III sPLA2 inhibitors, primary screen, biochemical, QFRET, BODIPY PC-A2 liposome substrate. Group 3 secretory phospholipase A2 (Homo sapiens), Q9NZ20. QFRET BODIPY PC-A2 liposome hydrolysis, fluorescence. inhibition, % at 12.2 µM. 0.56% of 370,000 active;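 active = inhibition above mean plus 3 SD of compounds lying within the high and low control bounds, cut at about 19% in these data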;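 note: 0% = median of test compound wells and 100% = no enzyme DMSO wells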
Hep lipid drop = inhibitors of hepatocyte lipid droplet formation, primary screen, imaging, high-throughput imaging, BODIPY stain. AML12 mouse hepatocytes, oleate lipid droplets. AID 1656, 2009. inhibition, % at 6.5 µM. 0.4% of 240,000 active;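 active = lipid droplet intensity inhibited by at least 50%, with more than 500 cells counted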
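Material – AML12 mouse liver cells · Also added – oleate loading, 100 µM · Compound dosing – 6.5 µM single-point dosing · Times – overnight treatment with compound plus oleate · Measured by – fluorescence imaging, 20x objective, two fields per well · Read-out – percent inhibition of filter-corrected integrated lipid droplet intensity per well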
m5-HT2A agonist = mouse Htr2a agonists via beta-arrestin recruitment, primary screen, cell-based, luminescence; 5-hydroxytryptamine receptor 2A (Mus musculus), P35363; CHO-K1 mHTR2A beta-arrestin complementation; percent of 30 µM serotonin response; activation, % at 7.6 µM; 0.66% of 360,000 active;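 active = activation above a run cutoff, the mean activation of all tested compounds plus 3 SD, cut at about 14% in these data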;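 note: 0% = plate median of compound wells and 100% = 30 µM serotonin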
Target sequence (P35363 whole entry, looked up): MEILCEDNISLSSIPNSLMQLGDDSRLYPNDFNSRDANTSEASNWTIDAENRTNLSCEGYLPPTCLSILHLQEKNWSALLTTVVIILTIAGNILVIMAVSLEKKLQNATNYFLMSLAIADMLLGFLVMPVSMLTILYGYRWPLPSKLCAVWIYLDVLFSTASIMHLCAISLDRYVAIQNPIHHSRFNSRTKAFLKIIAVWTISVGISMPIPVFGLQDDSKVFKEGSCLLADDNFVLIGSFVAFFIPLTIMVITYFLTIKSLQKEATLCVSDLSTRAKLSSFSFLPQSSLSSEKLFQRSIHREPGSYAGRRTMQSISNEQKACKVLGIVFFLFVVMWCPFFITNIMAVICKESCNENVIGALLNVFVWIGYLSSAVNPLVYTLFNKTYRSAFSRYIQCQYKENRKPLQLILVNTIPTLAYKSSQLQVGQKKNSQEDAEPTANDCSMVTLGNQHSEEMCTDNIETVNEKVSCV
PfM18AAP inh = PfM18AAP inhibitors, malaria aminopeptidase, primary screen, biochemical, QFRET, recombinant enzyme. M18 aspartyl aminopeptidase (Plasmodium falciparum 3D7). H-Glu-NHMec fluorogenic cleavage. inhibition, % at 7.35 µM. 1.2% of 290,000 active;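 active = inhibition above the campaign mean inhibition over all tested compounds plus 3 SD, cut at about 28% in these data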;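 note: 0% = plate median of test compound wells and 100% = 2 mM ZnCl2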
hGIII sPLA2 conf = human group III sPLA2 inhibitors, confirmation, biochemical, QFRET, triplicate. 34% of 2,000 active. inhibition, % at 12.2 µM. recombinant hGIII-sPLA2, BODIPY PC-A2 QFRET fluorescence. shares compounds with HGIII-sPLA2 inh;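 active = mean inhibition across triplicates above the hit cutoff set in the earlier primary screen, cut at about 19% in these data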;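 note: 0% = enzyme with DMSO and 100% = DMSO wells lacking enzyme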
BODIPY interf = 535nm fluorescence optical interference, confirmation, artefact control for HGIII-sPLA2 inhibitor project, biochemical, QFRET; shares compounds with HGIII-sPLA2 inh; BODIPY FL product fluorescence interference; inhibition, % at 12.2 µM; 8.5% of 2,000 active; AID 743282, 2014;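 active = average inhibition above the solvent-only control mean plus 3 SD, cut at about 6% in these data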;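 note: 0% = DMSO with substrate plus product and 100% = DMSO with substrate alone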
535nm interf DR = 535nm fluorescence optical interference, dose response, artefact control for HGIII-sPLA2 inhibitor project, biochemical, QFRET | BODIPY FL product fluorescence interference, cell-free | AID 743455, 2014 | shares compounds with HGIII-sPLA2 inh | IC50, µM | 240 tested, under 10 active;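 active = IC50 at or below 10 µM; inactive = IC50 above 10 µM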
* = called active by the depositor; nt = no result shown. A selection: hits, their analogues and other compounds. The true share with any hit is near 3.3%.

SMILES | NRP1-CendR mod | Arr AP2 block | HGIII-sPLA2 inh | Hep lipid drop | m5-HT2A agonist | PfM18AAP inh | hGIII sPLA2 conf | BODIPY interf | others
C=CCNC(=S)NNC(=O)c1cccn(Cc2ccc(Cl)cc2Cl)c1=O | 1 | 1 | 26* | nt | -3 | 0 | 22* | 1
C[C@H]1C(=O)N2[C@@H](C[C@]3(c4c[nH]c5ccccc45)c4ccccc4N(S(=O)(=O)c4ccccc4)[C@H]23)C(=O)N1C | nt | nt | -17 | nt | nt | nt | nt | nt
CCC1(c2ccccc2)NC(=S)N(c2cccc(C)c2C)N1 (configuration not stated) | 1 | -2 | 20* | -2 | 3 | 15 | 22* | 1
CC1(c2ccccc2)NC(=O)N(CC(=O)N2CCN(S(=O)(=O)c3cccc(C(F)(F)F)c3)CC2)C1=O (configuration not stated) | 16 | 15 | -22 | nt | 2 | nt | nt | nt
CCCCN1C(=O)C(C(=O)OCC)CC2=C1CCCC2=O (configuration not stated) | 3 | -1 | -3 | nt | -2 | nt | nt | nt
O=C(Nc1ccccc1OC(F)F)c1oc2ccccc2c1COc1ccccc1 | 4 | 0 | 25* | 6 | 5 | -16 | 4 | -13
O=C(Nc1ccc(Cl)cc1)c1cccc(S(=O)(=O)Nc2ccccn2)c1 | 15 | 10 | -12 | -8 | 1 | -4 | nt | nt
CCSc1cc(C)nc2c(-c3ccc(Cl)cc3)c(C)nn12 | -13 | 1 | 8 | nt | -2 | 2 | nt | nt
COc1ccc(Cn2c(NC(=O)c3ccccc3)nc(Cc3ccccc3)c2Cc2ccccc2)c(OC)c1 | nt | nt | -3 | nt | nt | nt | nt | nt
O=C(CSc1nc2ccccc2s1)NNC(=S)Nc1ccccc1 | 18 | 5 | 15 | 1 | 4 | 18 | nt | nt
COC(=O)[C@]12C[C@H](CC(=O)NCc3ccc(OC)c(OC)c3)C(=O)N(Cc3ccccc3)C1=C[C@H](C(C)(C)C)O[C@@H]2C | nt | nt | -10 | nt | nt | nt | nt | nt
COc1cccc(N(C(=O)CCl)C(C(=O)NCCc2ccccc2)c2cccs2)c1 (configuration not stated) | -19 | 1 | 17 | -10 | 9 | -13 | nt | nt
CC(C)(C)C(=O)C[n+]1ccc(C(N)=O)cc1 | 3 | 2 | 26* | -5 | -1 | -7 | 0 | -3
CC(=O)NC(c1ccccc1)c1nc(-c2ccc(Cl)cc2)cs1 (configuration not stated) | -2 | nt | -21 | nt | 1 | nt | nt | nt
COC(=O)C1=C(C)NC(C)=C(C(=O)OC)C1c1ccccn1 | 3 | 25 | 22* | -3 | -4 | -2 | 3 | -5
COc1cc(NC(=O)c2ccc(OC)c([N+](=O)[O-])c2)ccc1NC(=O)c1ccco1 | -4 | 18 | -15 | 10 | 10 | -6 | nt | nt
NC(=S)N/N=C/c1c(O)ccc2ccccc12 | 2 | 0 | 35* | -13 | -5 | 27 | 21* | 0
Cc1ccccc1CN1CC2=C(CCN(Cc3ccccc3)C2=O)N2CCN=C12 | 16 | nt | 16 | nt | -5 | nt | nt | nt
O=C(Nc1ccccc1)c1cn(CCBr)cn1 | 18 | 7 | 20* | nt | 5 | nt | 6 | -6
COc1ccc2c(c1)OC[C@H]1[C@H]2N2C(=O)CN(CCc3c[nH]c4ccccc34)C(=O)[C@@]2(C)[C@H]1c1ccccc1 | 2 | 4 | -58 | nt | -1 | nt | nt | nt
CC(C)(C)NC(=S)NCCc1ccccc1 | 0 | 1 | 20* | 3 | 0 | -1 | 24* | -5
CCOC(=O)NC(NC(=S)Nc1ccc(OCC)cc1)C(Cl)(Cl)Cl (configuration not stated) | 4 | -3 | 24* | 22 | -1 | 5 | 9 | -5
C=C1CCN(C(CC(C)C)C(=O)OC)S(=O)(=O)c2ccccc21 (configuration not stated) | 7 | -4 | 4 | 0 | -5 | nt | nt | nt
CCOC(=O)[C@]12CCCC=C1N(Cc1ccccc1)C(=O)[C@H](CC(=O)N1CCCCCC1)C2 | 4 | nt | 4 | nt | -2 | nt | nt | nt
COc1ccc(CCC(=O)N(C)CC(=O)Nc2cc(C)ccc2C)cc1 | -2 | 1 | 7 | -3 | -3 | -3 | nt | nt
SMILES | NRP1-CendR mod | Arr AP2 block | HGIII-sPLA2 inh | Hep lipid drop | m5-HT2A agonist | PfM18AAP inh | hGIII sPLA2 conf | BODIPY interf | others
O=C(NCc1ccncc1)[C@@H]1CCCN1C(=O)[C@@H]1CCCN1C(=O)c1cccc2ccccc12 | -3 | nt | 8 | nt | 4 | nt | nt | nt
COC(=O)[C@]1(CNC(=O)C(C)(C)C)CC(=O)N(Cc2ccc(Cl)cc2)[C@@H]1c1ccc(OC)cc1 | nt | nt | -2 | nt | nt | nt | nt | nt
CCN(c1ccccc1)c1nc(Cl)nc2c1cnn2C | 12 | 13 | 7 | nt | 2 | nt | nt | nt
COC(=O)c1ccc(C(=O)Nc2ccc3c(c2)C(=O)NC3=O)cc1 | -13 | -7 | 23* | 11 | 3 | -1 | 0 | 6.8*
O=P(O)(CCc1ccccc1)C(O)c1ccccc1 (configuration not stated) | 5 | 10 | 6 | nt | 2 | -8 | nt | nt
C=CCNC(=O)CNS(=O)(=O)c1ccc(F)cc1 | -1 | 5 | 20* | 0 | 2 | 2 | 0 | -4
N/C(COc1cc(Cl)cc(Cl)c1)=N\O | 0 | -13 | 21* | 5 | -1 | -6 | -2 | -9
CC(CCC(=O)Nc1nncs1)C(=O)O (configuration not stated) | -4 | 7 | 20* | -3 | 1 | -5 | 0 | 3
CCCCc1c(-c2ccccc2OC)ncn1Cc1ccccc1F | nt | nt | -10 | nt | nt | nt | nt | nt
O=C(NNC(=S)NC(=O)C12CC3CC(CC(C3)C1)C2)c1ccncc1 | 0 | -8 | 24* | -11 | -15 | -9 | 31* | -18 | 535nm interf DR=>122
O=C1CCC/C(=N/NC(=O)c2ccc(NS(=O)(=O)c3cccs3)cc2)C1 | -4 | -52 | -19 | -3 | 0 | 23 | nt | nt
O=C(NCc1ccccc1)[C@@H]1CCCN1C(=O)[C@H]1CCCN1C(=O)c1ccc(F)c(C(F)(F)F)c1 | nt | nt | 5 | nt | nt | nt | nt | nt
COc1ccc(C(C(=O)NC2CCCCC2)N(C(=O)c2ccco2)c2ccc(-n3cnnn3)c(C)c2)cc1 (configuration not stated) | -8 | 2 | 5 | nt | 2 | 0 | nt | nt
